Assay outcomes from PubChem BioAssay.
The full list was thinned out, with hits kept by preference.
Calb biofilm kill – mixtures killing C. albicans biofilm. 120,000 tested, 0.02% active. C. albicans biofilm persisters + clotrimazole, fluorescence viability; primary screen in compound mixtures of four per well. inhibition, % at 7.6 µM;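 active = inhibition above 30.3% in the primary screen of four-compound pools, then above 30% when the compound was retested; inconclusive = passed the primary limit but could not be retested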;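 note: compounds exposed to preformed 24 h biofilms for 48 h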
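Assay system: C. albicans biofilms / Medium: RPMI/MOPS medium, pH 7.0 / Schedule: biofilm formation 24 h, compound exposure 48 h, 37 °C / Measured by: Alamar Blue fluorescence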
Pf gamet viab – P. falciparum stage V gametocyte viability inhibition | 150,000 tested, 0.065% active | P. falciparum stage V gametocytes, ATP luminescence, 24 h | inhibition, % at 10.9 µM | AID 743093;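 active = inhibition above the mean plus 3 SD of compounds within the control limits, set per campaign, cut at about 38% in these data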
ROMK mod – modulators of human ROMK potassium channel. P48048. Tet-inducible ROMK, thallium flux fluorescence; actives lie on both sides. B-score at 10 µM. 130,000 tested, 2% active;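 active = signal ratio slope over the read window, or its plate-corrected B-score, at least 3 SD from the plate mean, either direction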;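 note: B-score of the F/F0 ratio slope over 7 to 12 s after thallium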
Target sequence (P48048 whole entry, looked up): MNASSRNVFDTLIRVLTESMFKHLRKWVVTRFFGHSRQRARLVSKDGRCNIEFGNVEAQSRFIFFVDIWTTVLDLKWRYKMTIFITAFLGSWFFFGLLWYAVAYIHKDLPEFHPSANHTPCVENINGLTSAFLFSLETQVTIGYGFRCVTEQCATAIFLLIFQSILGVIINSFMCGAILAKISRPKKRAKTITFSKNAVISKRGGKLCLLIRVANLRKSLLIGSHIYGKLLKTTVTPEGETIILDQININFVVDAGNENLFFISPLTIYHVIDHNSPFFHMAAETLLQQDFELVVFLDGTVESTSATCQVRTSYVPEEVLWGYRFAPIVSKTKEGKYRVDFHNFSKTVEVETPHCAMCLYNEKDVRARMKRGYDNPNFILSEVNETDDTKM
ROMK hit retest – confirmation of human ROMK potassium channel modulators; shares compounds with ROMK mod; ROMK thallium flux, fluorescence ratio; hits give low values; normalized thallium flux (F/F0 slope) at 10 µM; 3,000 tested, 54% active; AID 1917;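 active = Flux at 10 µM at least 3 SD below or above vehicle control mean in one or both replicates; inconclusive = no clear call, values can overlap the other calls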
A number is an active result; . = inactive; ? = inconclusive; / = no result shown.

SMILES	Calb biofilm kill	Pf gamet viab	ROMK mod	ROMK hit retest
COc1ccccc1-n1c(SCC(=O)Nc2ccc3c(c2)OCO3)nc2c(c1=O)SCC2	/	.	/	/
COC(=O)c1cccc(C(=O)Nc2cnc3ccccc3c2)n1	/	/	/	0.05
COc1ccc(C(=O)Cn2nc(CNc3ccc(Br)cc3)[n+]3c2CCCCC3)cc1	.	.	.	/
C=CCc1cccc(CNn2cnnc2)c1O	/	.	/	/
O=C(Nc1ccc(Cl)cc1)C(c1ccccc1)N1CCOCC1 (stereo not drawn)	.	/	.	/
COC(=O)C1=C(C)N(CCCC(=O)O)C(=O)NC1c1ccccc1Cl (stereo not drawn)	/	.	/	/
NNC(=S)Nc1c(Br)cc(F)cc1Br	.	.	/	/
COc1cccc(C(=O)Nc2cccc(-c3ccccc3)c2)c1	/	.	/	/
O=C(Nc1ccsn1)c1ccc(Cl)cc1Cl	.	/	.	/
COC(=O)c1ccc(CN2CCC(CO)(Cc3ccccc3Cl)CC2)cc1	.	.	/	/
Cc1cc(C)c2[nH]c(=O)c(C(c3nnnn3C(C)(C)C)N(Cc3ccco3)CC3CCCO3)cc2c1 (stereo not drawn)	/	/	-3.3	0.058
Cc1cc(C)nc(/N=C(\N)Nc2cccc(OCc3ccccc3)c2)n1	.	.	/	0.055
COC(=O)N/N=C/c1ccc(OC(=O)c2ccco2)c(OC)c1	.	.	4.6	.
CC(NC(=O)Cc1cccc(C(F)(F)F)c1)c1ccc(F)cc1 (stereo not drawn)	.	.	.	/
CCOC(=O)C(=CNc1ccc2c(c1)nnn2-c1ccc(Cl)cc1)C(=O)OCC	.	/	/	/
CCNc1ccc(S(=O)(=O)N(C)C)cc1NCC(=O)Nc1ccc(Br)cc1F	.	.	-3.2	0.062
O=C(O)c1ccc(N=NNc2cccc([N+](=O)[O-])c2)cc1	.	.	.	/
COc1ccccc1NC(=O)/C=C/c1ccc2c(c1)OCO2	.	.	5.1	.
O=S(=O)(/N=C(/Nc1cccc2ccccc12)c1ccccc1)c1cccs1	/	/	/	0.06
Cc1cccc(COCC(Cc2ccccc2)N2CCN(C(=O)c3cccc(Cl)c3)CCC2=O)c1 (stereo not drawn)	.	.	-2.93	0.0536
NC(=O)c1ccsc1NC(=O)COC(=O)Cc1ccsc1	/	.	.	/
Cc1cc(-c2nn(-c3ccccc3F)cc2CN2CCC(O)CC2)c(C)s1	.	.	.	/
C[c-]1[c-](C)[c-](C)[c-](C)[c-]1C.[Fe].c1cc2nccc(N3CCCC3)[c-]2c1 (stereo not drawn)	.	.	/	0.048
O=C(O)c1ccc(N/N=C/c2ccc(-c3cc(Cl)ccc3Cl)o2)cc1	.	.	.	/
COc1ccc(C/C(O)=C(\C#N)c2nc3ccccc3s2)cc1	/	/	-3.1	0.06
SMILES	Calb biofilm kill	Pf gamet viab	ROMK mod	ROMK hit retest
CC(=O)c1csc(Nc2ccccc2Cl)n1	.	.	/	/
COc1ccc(N2CCN(C(c3cccc(OC)c3OC)c3nnnn3C3CCCC3)CC2)cc1 (stereo not drawn)	/	.	/	/
COc1ccccc1/C=C(\C#N)C(=O)Nc1ccc(S(N)(=O)=O)cc1	.	.	-3.34	0.0607
O=C1C(=O)c2ccccc2C(O)=C1CCCCl	.	/	/	/
CCn1c(C)[n+](Cc2ccccc2)c2ccc(Cl)cc21	.	.	.	/
CC(C)n1c(=S)[nH]c2scc(-c3cccs3)c2c1=O	.	.	/	/
Cc1ccnc(NC(=O)CSc2nnc3c(n2)[nH]c2ccccc23)c1	.	/	/	/
O=C(CCNC(=O)c1ccccc1Cl)Nc1nc(-c2ccccc2Cl)cs1	.	/	.	/
CC1=C(C(=O)OC2CCCCC2)C(c2ccc(C)o2)C2=C(CCCC2=O)N1 (stereo not drawn)	/	/	.	/
Cc1cc(C)c2c(NC(=O)CCl)nn(C)c2n1	.	.	.	/
Cc1ccccc1NC(=O)C(=Cc1ccc(C(=O)O)cc1)C(=O)Nc1ccccc1C	.	.	.	/
CC1NC(=S)N(C2CCCCC2)C1=O (stereo not drawn)	.	.	.	/
COc1ccccc1NC(=O)COC(=O)/C=C/c1ccc2c(c1)OCO2	.	.	.	/
CCc1cc(SC#N)cc(CC)c1NC(=O)CCl	.	.	-3.6	0.047
O=C(Nc1ccc(Br)cc1)C1CCCN1S(=O)(=O)c1cccs1 (stereo not drawn)	/	.	-3.3	0.061
CC1CCCCC1NC(=O)CN1C(=O)CSc2cc(S(=O)(=O)N3CCCCCC3)ccc21 (stereo not drawn)	.	.	-4.5	0.065
CC(=O)c1cnc2n(c1=O)CCS2	.	.	.	/
Clc1nssc1=Nc1ccc(Br)cc1	.	.	.	/
COc1cccc2sc(Nc3nnc(-c4cccs4)o3)nc12	/	.	/	/
O=C(NCCc1ccc(F)cc1)c1cc(-c2ccncc2)nc2ccccc12	.	/	/	/
Cn1c(=O)[nH]c(=O)c2c1nc(SCCO)n2CC(O)COc1ccccc1 (stereo not drawn)	.	.	.	/
O=C(CCCOc1ccc(Cl)cc1Cl)NCCCO	/	.	.	/
NC(=O)c1cc(Br)cc(C2CCCCC2)c1O	.	/	/	/
CCC(=O)N1CCN(c2ccccc2NC(=O)COc2cc(C)ccc2C(C)C)CC1	/	.	-3.5	0.066
CCOCCCNC(=O)/C(C#N)=C/c1cc(OC)c(O)c([N+](=O)[O-])c1	.	.	3	.
SMILES	Calb biofilm kill	Pf gamet viab	ROMK mod	ROMK hit retest
COc1ccccc1-n1cnc2cc(NCc3ccco3)ccc21	/	.	7.9	.
O=C1/C(=C/c2cccnc2)SC(=S)N1CC1CCCO1 (stereo not drawn)	.	/	-3.98	?
COc1cccc(C(c2nnnn2C(C)(C)C)N2CCN(C3CCCCC3)CC2)c1OC (stereo not drawn)	/	.	-2.4	?
COC(=O)c1ccc(Oc2coc3cc(OCc4ccc([N+](=O)[O-])cc4)ccc3c2=O)cc1	.	.	/	/
COc1cccc(-c2nc(CS(=O)CC(=O)NCCCOC(C)C)c(C)o2)c1 (stereo not drawn)	/	.	/	/
COc1cccc(-n2nnnc2S(C)(=O)=O)c1	/	/	-3.5	0.063
NNc1ccc(Cl)c(C(=O)O)c1	.	.	/	/
CS(=O)(=O)Nc1cccc(S(=O)(=O)N2CCN(C(=O)c3ccccc3)CC2)c1	.	.	/	/
COc1cc(/C=C(/C#N)C(=O)Nc2ccccc2)c(Br)cc1OCc1ccc(C(=O)O)cc1	.	.	-4.97	0.0551
O=C(C1CCCN(S(=O)(=O)c2cccc3cccnc23)C1)N1CCN(c2ccc(F)cc2)CC1 (stereo not drawn)	/	/	/	.
Cc1nc2c(c(=O)n1CC1CCCO1)c1nc3ccccc3nc1n2Cc1ccc2c(c1)OCO2 (stereo not drawn)	/	/	.	/
COc1ccc(/C=C/CN2CCC(CO)(Cc3ccccc3Cl)CC2)cc1	.	.	-1.8	0.063
CCCOc1ccc(C(=O)Nc2ccc(S(=O)(=O)Nc3cc(C)nc(C)n3)cc2)cc1	.	.	/	/
CC(C)(C)Nc1nc(Cl)nc(NC(C)(C)C)n1	.	.	/	/
O=C(Nc1cc(C(F)(F)F)cc(C(F)(F)F)c1)c1ccc(Cn2cc(C(F)(F)F)ccc2=O)cc1	/	.	/	/
N#C/C(=C(/O)CCl)c1nc(-c2ccccc2)cs1	.	.	/	/
CCN(CC)C(=O)C1CCN(Cc2ccc(OCc3ccccc3)cc2)CC1	/	.	/	/
O=C1CC(=C2c3ccccc3-c3ccccc32)C(=O)N1CCCCN1CCN(c2ccccc2)CC1	.	/	.	/
CCC(c1nnnn1CCc1ccccc1)N(Cc1ccco1)Cc1cc2cccc(C)c2[nH]c1=O (stereo not drawn)	/	.	/	/
CO/N=C/NC(=O)C1=NOC(CNc2ncc(C(F)(F)F)cc2Cl)C1 (stereo not drawn)	/	/	.	/
CCn1c2ccccc2c2cc(CNCc3ccc(OC)cc3OC)ccc21	.	.	-5.1	0.046
